Measured values as given in ChEMBL document CHEMBL1158600, “Phenanthrenes from Dendrobium nobile and their inhibition of the LPS-induced production of nitric oxide in macrophage RAW 264.7 cells” (Bioorg Med Chem Lett, 2010).
pIC50: −log10 of the molar value.

Tested on: RAW264.7
Experiment: Antiinflammatory activity in mouse RAW264.7 cells assessed as inhibition of LPS-induced NO production
Assay type: functional, cell-based
In short: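 RAW 264.7 cells seeded at 2 × 10^5 cells/mL, stimulated with 1 µg/mL LPS with or without test compound, 37 °C for 24 h. Nitrite in cell-free supernatant measured by Griess reagent (sulfanilamide in phosphoric acid plus N-(1-naphthyl)ethylenediamine), absorbance at 550 nm against sodium nitrite standard curve. IC50 for 50% NO inhibition; triplicate, mean ± SD. Viability checked by CCK assay.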

| pIC50 | Structure (SMILES) |
| --- | --- |
| 4.69 | COc1c(O)cc2ccc3c(OC)ccc(O)c3c2c1OC |
| < 4.30 | COc1cc(O)cc(CCc2ccc(OC)c(OC)c2)c1 |
| 4.92 | COc1cc2c(c(O)c1OC)-c1ccc(O)cc1CC2 [EPHEMERANTHOL A] |
| 4.75 | COc1c(O)c(O)cc2c1-c1c(O)cccc1CC2 [EPHENERANTHOL C] |
| 4.71 | COc1c(O)cc2c(c1OC)-c1ccc(O)cc1CC2 [ERIANTHRIDIN] |
| 4.54 | COc1c(O)c(O)cc2ccc3cccc(O)c3c12 [FIMBRIOL B] |
| 4.47 | COc1cc2c(c(OC)c1O)-c1ccc(O)cc1CC2 [FLAVANTHRIDIN] |
| < 4.30 | COc1cc(O)cc(CCc2ccc(O)c(OC)c2)c1 [GIGANTOL] |
| 4.58 | COc1cc(O)cc2c1-c1c(O)cccc1CC2 [HIRCINOL] |
| 5.02 | COc1cc(O)c2c(c1)CCc1cc(O)ccc1-2 [LUSIANTHRIDIN] |
| 4.56 | COc1cc(CCc2cc(OC)c(O)c(OC)c2)ccc1O [MOSCATILIN] |

| Structure (SMILES) | pIC50 |
| --- | --- |
| COc1cc2ccc3cc(O)ccc3c2c(OC)c1O | 4.45 |
| N=C(N)NN [PIMAGEDINE] | 4.76 |
